Reference: ChEMBL document CHEMBL1149161, “Design, synthesis, and biological evaluation of substituted 2-cyclohexyl-4-phenyl-1H-imidazoles: potent and selective neuropeptide Y Y5-receptor antagonists” (J Med Chem, 2004)

Columns and labels:
[1] = Inhibition of […] binding to recombinant human chimeric NPY5/NPY1 receptor expressed in Sf9 cells
Summary of the method: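 Membranes from Sf9 cells expressing the human chimeric NPY5/NPY1 receptor, in 50 mM Tris-HCl pH 7.4 with 5 mM KCl, 120 mM NaCl, 2 mM CaCl2, 1 mM MgCl2 and 0.1% BSA. Membranes (5–50 µg) competed against 0.050 nM porcine [125I]PYY for 2 h at room temperature. Nonspecific binding was defined with 1 µM human NPY. Filtration and gamma counting followed; Ki came from a Hill fit; mean of n = 2-3 ± SEM.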

[2] = test system: COS-7; experiment: Percentage block at hERG Voltage-gated potassium channel (subunit Kv11.1) expressed in COS7 cells by electrophysiological whole cell assay (300 nM); assay type: cell-based; details: Homo sapiens
[3] = Plasma clearance of the compound; assay type: ADME, organism-based
Summary of the method: (§1)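 Sprague–Dawley rats received a single 3 mg/kg iv catheter dose in 50% PEG/water (n = 2). Blood was sampled at predose and from 5 min to 24 h. Heparinized plasma was precipitated with acetonitrile and analyzed by LC.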

[4] = test system: Rattus norvegicus; experiment: Oral bioavailability after peroral administration in rats; assay type: organism-based
Summary of the method: (§2)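 Sprague–Dawley rats received a single 20 mg/kg oral gavage dose in 20% vitamin E/water (n = 3). Blood was sampled from predose to 24 h. Heparinized plasma was precipitated with acetonitrile and analyzed by LC. Bioavailability was set against a 3 mg/kg iv dose (n = 2).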

[5] = Volume of distribution at steady state; assay type: ADME, organism-based; details: in vivo; read-out: Vss; summary of the method: as §1
[6] = Oral half life of the compound; assay type: ADME, organism-based; details: in vivo; summary of the method: as §2
[7] = Maximum plasma concentration after oral dosing in rat; assay type: ADME, organism-based; parameters: route oral; summary of the method: as §2

Row | Compound | Ki [1] | further results
1 | FC(F)(F)c1cccc(-c2c[nH]c(-c3ccccc3)n2)c1 | 2.5 nM | 
2 | O=C(NS(=O)(=O)c1ccccc1)[C@H]1CC[C@H](c2nc(-c3cccc(C(F)(F)F)c3)c[nH]2)CC1 | 31 nM | 
3 | COCCNC(=O)[C@H]1CC[C@H](c2nc(-c3cccc(C(F)(F)F)c3)c[nH]2)CC1 | 99 nM | 
4 | CC(=O)CNC(=O)[C@H]1CC[C@H](c2nc(-c3cccc(Br)c3)c[nH]2)CC1 | 10 nM | 
5 | CN(C[C@H]1CC[C@H](c2nc(-c3cccc(C(F)(F)F)c3)c[nH]2)CC1)S(=O)(=O)c1ccccc1 | 1.3 nM | inhibition [2]: 85%
6 | O=S(=O)(NC[C@H]1CC[C@H](c2nc(-c3cccc(C(F)(F)F)c3)c[nH]2)CC1)c1ccccc1 | 0.2 nM | inhibition [2]: 87%
7 | C[C@@H](O)CNC(=O)[C@H]1CC[C@H](c2nc(-c3cccc(C(F)(F)F)c3)c[nH]2)CC1 | 8 nM | 
8 | O=C(NCCCO)[C@H]1CC[C@H](c2nc(-c3cccc(C(F)(F)F)c3)c[nH]2)CC1 | 185 nM | 
9 | C[C@H](O)CNC(=O)[C@H]1CC[C@H](c2nc(-c3cccc(C(F)(F)F)c3)c[nH]2)CC1 | 31 nM | 
10 | CC(C)(CO)NC(=O)[C@H]1CC[C@H](c2nc(-c3cccc(C(F)(F)F)c3)c[nH]2)CC1 | 2.8 nM | clearance [3]: 50 mL/min/kg; bioavailability [4]: 36%; Vd [5]: 6 L/kg; half-life [6]: 13 h; Cmax [7]: 714 ng/mL
11 | FC(F)(F)c1cccc(-c2c[nH]c(C3CCCCC3)n2)c1 | 6 nM | 
12 | CC(=O)NNC(=O)[C@H]1CC[C@H](c2nc(-c3cccc(C(F)(F)F)c3)c[nH]2)CC1 | 1.4 nM | 
13 | O=C(NCCO)[C@H]1CC[C@H](c2nc(-c3cccc(C(F)(F)F)c3)c[nH]2)CC1 | 11 nM | 
14 | NCCNC(=O)[C@H]1CC[C@H](c2nc(-c3cccc(C(F)(F)F)c3)c[nH]2)CC1 | 915 nM | 
